In ChEMBL document CHEMBL1136742, “New isomeric azine-bridged dinuclear platinum(II) complexes circumvent cross-resistance to cisplatin” (J Med Chem, 2003):

Experiments:
Assay type in all cases: functional, cell-based
[1] = system: L1210; test: In vitro cytotoxicity against mouse tumor L1210 cell line (sensitive to Cisplatin)
Summary of the method: (§1)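 Suspension culture in RPMI 1640 with 10% heat-inactivated fetal calf serum, no antibiotics, 37 °C, 5% CO2. Cells seeded at 10^5 cells/mL in 96-well plates and exposed 48 h to a range of platinum complex concentrations. MTT added, 4 h at 37 °C, then wash with PBS. Dye taken up in 2-propanol, absorbance read at 570 nm. IC50 taken as 50% absorbance drop versus drug-free control.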

[2] = system: IGROV-1; test: In vitro cytotoxicity against human tumor IGROV cell line (ovarian cancer)
Summary of the method: (§2)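 Cells kept in log-phase culture in RPMI 1640 with Hepes and phenol red, 10% FCS, penicillin 100 IU/mL and streptomycin 100 µg/mL. Complexes dissolved in water and diluted in full medium, then added after 48 h preincubation in 96-well plates. Incubation 120 h at 37 °C, 8.5% CO2. IC50 read by sulforhodamine-B microculture test.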

[3] = system: EVSA-T; test: In vitro cytotoxicity against human tumor EVSA-T cell line (breast cancer); summary of the method: as §2
[4] = system: NCI-H226; test: In vitro cytotoxicity against human tumor H226 cell line (nonsmall cell lung cancer); summary of the method: as §2
[5] = system: MCF7; test: In vitro cytotoxicity against human tumor MCF-7 cell line (breast cancer); summary of the method: as §2
[6] = system: M19-MEL; test: In vitro cytotoxicity against human tumor M19 cell line (melanoma cancer); summary of the method: as §2
[7] = system: WiDr; test: In vitro cytotoxicity against human tumor WIDR cell line (colon cancer); summary of the method: as §2
[8] = system: A498; test: In vitro cytotoxicity against human tumor A498 cell line (renal cancer); summary of the method: as §2
[9] = system: L1210; test: Ratio of in vitro cytotoxicity against mouse tumor L1210 cell line (resistant to Cisplatin) to that of sensitive L1210 cell line
Summary of the method: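 Resistant and sensitive L1210 cells in suspension culture, RPMI 1640 with 10% heat-inactivated FCS, no antibiotics, 37 °C, 5% CO2. Cells seeded at 10^5 cells/mL and exposed 48 h to platinum complexes. MTT read at 570 nm after solubilizing in 2-propanol. IC50 is 50% absorbance drop versus control; ratio is resistant IC50 over sensitive IC50.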

[10] = system: L1210; test: In vitro cytotoxicity against mouse tumor L1210 cell line (resistant to Cisplatin); summary of the method: as §1

Substance: CISPLATIN [listing 1 of 2 here]
- IC50 [1]: 2200 nM
- IC50 [2]: 600 nM
- IC50 [3]: 1.4 µM
- IC50 [4]: 10.9 µM
- IC50 [5]: 2.3 µM
- IC50 [6]: 1.9 µM
- IC50 [7]: 3200 nM
- IC50 [8]: 7.5 µM

Substance: CISPLATIN [listing 2 of 2 here]
- Ratio [9]: 6.6

Substance: [{cis-Pt(NH3)2Cl}2(-pdn)](NO3)2 [listing 1 of 2 here]
- IC50 [1]: 5700 nM
- IC50 [2]: 200 nM
- IC50 [3]: > 85.2 µM
- IC50 [4]: > 85.2 µM
- IC50 [5]: 23 µM
- IC50 [6]: 7.2 µM
- IC50 [7]: 13300 nM
- IC50 [10]: 21.3 µM
- IC50 [8]: 53 µM

Substance: [{cis-Pt(NH3)2Cl}2(-pdn)](NO3)2 [listing 2 of 2 here]
- Ratio [9]: 3.7

Substance: [{cis-Pt(NH3)2Cl}2(-pzn)](NO3)2 [listing 1 of 2 here]
- IC50 [1]: 1000 nM
- IC50 [2]: 1000 nM
- IC50 [3]: 47 µM
- IC50 [4]: > 85.2 µM
- IC50 [5]: 17 µM
- IC50 [6]: 20.9 µM
- IC50 [7]: 2400 nM
- IC50 [10]: 3.5 µM
- IC50 [8]: 63.5 µM

Substance: [{cis-Pt(NH3)2Cl}2(-pzn)](NO3)2 [listing 2 of 2 here]
- Ratio [9]: 3.5

Substance: [{cis-Pt(NH3)2Cl}2(-pzn)]Cl2 [listing 1 of 2 here]
- IC50 [1]: 1200 nM
- IC50 [2]: 800 nM
- IC50 [3]: 42.5 µM
- IC50 [4]: > 91.9 µM
- IC50 [5]: 15.5 µM
- IC50 [6]: 21.4 µM
- IC50 [7]: 2000 nM
- IC50 [10]: 2.5 µM
- IC50 [8]: 54.1 µM

Substance: [{cis-Pt(NH3)2Cl}2(-pzn)]Cl2 [listing 2 of 2 here]
- Ratio [9]: 2.1
